The values that follow come from ChEMBL document CHEMBL1148399, “Total synthesis and antitubulin activity of c10 analogues of cryptophycin-24” (2004).

Common to all, as to format: functional
Experiment [1] addresses Tubulin alpha chain (Sus scrofa) (UniProt P02550). Description: In vitro effective concentration required to reduce the amount of microtubules assembly by tubulin assay. The method, boiled down: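 Tubulin at 1.5 mg/mL was incubated with varying compound concentrations for 15 min at 37 °C in PEM buffer, pH 6.9 (0.1 M PIPES, 1 mM EGTA, 1 mM MgSO4), with 0.5 mM GTP and 8% DMSO. Microtubules were pelleted by centrifugation for 4 min at 37 °C and 50 000 rpm. Supernatant protein was measured by Bradford, and pellet protein derived from it. ED50 is the concentration reducing microtubules by 50%.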

A further experiment deals with NCI/ADR-RES. Description: In vitro cytotoxicity against human MCF-7/Adr breast cancer cell line. Conditions: read-out: ED50 (the source's name). Summed up: (§1)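 About 2000 cells/well plated in Dulbecco's MEM/F12 with 10% fetal calf serum. At 24 h the medium was replaced with fresh medium holding varying compound concentrations. After 72 h, proliferation was read by sulforhodamine B staining. ED50 is the concentration reducing cell proliferation by 50%.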

The next experiment relates to MCF7. Put plainly: In vitro cytotoxicity against human MCF-7 cell line. Conditions: read-out: ED50 (the source's name). Summed up: as §1
In a further experiment the test system is KB. Put plainly: In vitro cytotoxicity against human KB cancer cell line. Conditions: read-out: ED50 (the source's name).
The test system of a further experiment is CCRF-CEM. Put plainly: In vitro cytotoxicity against human CEM cell line. Conditions: read-out: ED50 (the source's name).

Tubulin alpha chain (Sus scrofa), sequence (P02550 whole entry, looked up): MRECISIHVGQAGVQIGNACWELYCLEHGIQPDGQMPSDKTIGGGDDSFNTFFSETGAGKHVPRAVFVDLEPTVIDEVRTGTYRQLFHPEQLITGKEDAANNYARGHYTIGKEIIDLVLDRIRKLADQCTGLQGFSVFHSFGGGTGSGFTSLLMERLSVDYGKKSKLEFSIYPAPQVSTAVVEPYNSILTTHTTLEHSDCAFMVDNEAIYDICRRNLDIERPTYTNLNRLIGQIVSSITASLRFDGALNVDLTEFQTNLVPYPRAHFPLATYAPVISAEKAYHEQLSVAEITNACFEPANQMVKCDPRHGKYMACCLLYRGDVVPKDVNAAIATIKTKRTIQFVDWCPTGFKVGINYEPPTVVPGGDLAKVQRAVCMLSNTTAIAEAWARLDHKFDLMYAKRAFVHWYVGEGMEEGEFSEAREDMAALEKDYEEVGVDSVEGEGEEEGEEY

`CC(C)C[C@@H]1OC(=O)CCNC(=O)[C@@H](Cc2ccc(Cl)c(Cl)c2)NC(=O)/C=C/C[C@@H]([C@H](C)[C@H]2O[C@@H]2c2ccccc2)OC1=O` had an ED50 in experiment [1] of 12600 nM. The EC50 is 3.4 nM in the experiment on NCI/ADR-RES and 0.08 nM with MCF7.

`COc1ccc(C[C@H]2NC(=O)/C=C/C[C@@H]([C@H](C)[C@H]3O[C@@H]3c3ccccc3)OC(=O)[C@H](CC(C)C)OC(=O)CCNC2=O)cc1` [ARENASTATIN A] came in with an ED50 in experiment [1] of 15800 nM. Besides, the EC50 was 0.005 nM with KB, 0.25 nM with NCI/ADR-RES, 0.13 nM in the experiment on MCF7 and 0.183 nM in the experiment with CCRF-CEM.

In the case of `CC(C)C[C@@H]1OC(=O)CCNC(=O)[C@@H](Cc2cccc(Cl)c2)NC(=O)/C=C/C[C@@H]([C@H](C)[C@H]2O[C@@H]2c2ccccc2)OC1=O`, in experiment [1], the ED50 worked out at 7200 nM. Also, the EC50 with NCI/ADR-RES came to 0.58 nM; in the experiment on MCF7, 0.05 nM.

Consider `CC(C)C[C@@H]1OC(=O)CCNC(=O)[C@@H](Cc2ccc(Cl)cc2)NC(=O)/C=C/C[C@@H]([C@H](C)[C@H]2O[C@@H]2c2ccccc2)OC1=O`, for which the ED50 in experiment [1] is 12500 nM. The values for the EC50 in the experiment on NCI/ADR-RES and in the experiment on MCF7 were 0.66 nM and 0.12 nM, respectively.

The compound `COc1ccc(C[C@H]2NC(=O)/C=C/C[C@@H]([C@H](C)[C@H]3O[C@@H]3c3ccccc3)OC(=O)[C@H](CC(C)C)OC(=O)[C@H](C)CNC2=O)cc1Cl` [CRYPTOPHYCIN A] had an ED50 in experiment [1] of 3400 nM. Moreover, the EC50 came out at 0.018 nM in the experiment with NCI/ADR-RES and 0.009 nM in the experiment with MCF7.

Consider `CC(C)C[C@@H]1OC(=O)CCNC(=O)[C@@H](Cc2ccccc2)NC(=O)/C=C/C[C@@H]([C@H](C)[C@H]2O[C@@H]2c2ccccc2)OC1=O`, for which, in experiment [1], the ED50 amounted to 13100 nM. Moreover, the figures for the EC50 in the experiment on NCI/ADR-RES and in the experiment on MCF7 were 1.57 nM and 0.34 nM, respectively.
